Experiment [1] addresses T1, von Hippel-Lindau disease tumor suppressor/Bromodomain-containing protein 4 (Homo sapiens, UniProt O60885+P40337). Kind of experiment: PROTAC activity at VHL/BRD4 in human MV4-11 cells assessed as induction of BRD4 degradation at 1 uM measured after 24 hrs by western blot analysis. The experiment is classed as cell-based. The method in brief: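 MV-4-11 cells grown in IMDM with 10% FBS and 1% penicillin/streptomycin at 37 °C, 5% CO2. Library screen at 1 and 10 μM for 24 h; follow-up at 100, 30, 10 and 3 nM and dose response for 12 h. RIPA lysates, BCA-normalized, 7.5% SDS-PAGE, anti-BRD4 overnight at 4 °C, β-actin control, HRP-secondary chemiluminescence.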

The target in experiment [2] is T2, von Hippel-Lindau disease tumor suppressor/Androgen receptor (Homo sapiens, UniProt P10275+P40337). The experiment can be described thus: PROTAC activity at VHL/AR in human LNCaP cells assessed as induction of AR degradation at 1 to 10 uM measured after 16 hrs by western blot analysis. The experiment is classed as cell-based. The following applies: dose 1-10 µM. The method in brief:
(§1)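 LNCaP cells kept in RPMI with 10% FBS, 1% HEPES, 1% sodium pyruvate and 1% penicillin/streptomycin at 37 °C, 5% CO2, then exposed to PROTACs for 16 h. Lysis in RIPA buffer with protease inhibitors and 1 mM PMSF. BCA-equalized protein run on 7.5% SDS-PAGE, blocked in 5% milk/TBS-T, anti-AR primary overnight at 4 °C, β-actin loading control, HRP secondary 1 h, chemiluminescent imaging.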
Target sequence in this assay (P10275 whole entry, looked up): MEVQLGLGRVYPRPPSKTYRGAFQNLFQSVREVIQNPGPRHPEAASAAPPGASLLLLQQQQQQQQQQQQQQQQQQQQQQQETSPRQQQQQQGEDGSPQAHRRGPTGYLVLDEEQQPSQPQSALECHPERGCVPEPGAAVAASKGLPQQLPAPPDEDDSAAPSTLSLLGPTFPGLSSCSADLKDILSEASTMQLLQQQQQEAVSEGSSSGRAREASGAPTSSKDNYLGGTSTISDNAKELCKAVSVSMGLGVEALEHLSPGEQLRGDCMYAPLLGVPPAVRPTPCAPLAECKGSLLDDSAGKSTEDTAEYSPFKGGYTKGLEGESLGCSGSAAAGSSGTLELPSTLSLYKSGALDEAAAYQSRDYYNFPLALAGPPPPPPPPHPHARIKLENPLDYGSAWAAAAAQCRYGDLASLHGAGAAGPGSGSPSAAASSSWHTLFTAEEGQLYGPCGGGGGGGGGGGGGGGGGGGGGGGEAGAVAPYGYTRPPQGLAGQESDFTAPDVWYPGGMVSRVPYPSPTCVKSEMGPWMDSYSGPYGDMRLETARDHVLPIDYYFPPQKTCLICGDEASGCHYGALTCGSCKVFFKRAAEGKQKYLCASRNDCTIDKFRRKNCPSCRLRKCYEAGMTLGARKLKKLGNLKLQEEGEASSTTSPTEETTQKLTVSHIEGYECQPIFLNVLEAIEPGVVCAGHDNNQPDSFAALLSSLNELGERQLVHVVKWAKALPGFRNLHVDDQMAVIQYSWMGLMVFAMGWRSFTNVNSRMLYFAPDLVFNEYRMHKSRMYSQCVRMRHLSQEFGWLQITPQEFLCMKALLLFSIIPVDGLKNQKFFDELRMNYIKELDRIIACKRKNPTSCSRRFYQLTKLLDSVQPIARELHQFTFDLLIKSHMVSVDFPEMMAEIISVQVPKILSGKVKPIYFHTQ
Target sequence in this assay (P40337 whole entry, looked up): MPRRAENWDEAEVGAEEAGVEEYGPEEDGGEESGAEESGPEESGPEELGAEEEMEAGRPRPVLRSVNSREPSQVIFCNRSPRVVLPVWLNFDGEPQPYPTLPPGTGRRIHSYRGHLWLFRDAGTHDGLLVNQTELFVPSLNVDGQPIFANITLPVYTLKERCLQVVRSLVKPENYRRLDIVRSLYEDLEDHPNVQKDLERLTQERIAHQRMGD

In experiment [3] the target is T1, von Hippel-Lindau disease tumor suppressor/Bromodomain-containing protein 4. The experiment can be described thus: PROTAC activity at VHL/BRD4 in human MV4-11 cells assessed as induction of BRD4 degradation at 3 to 100 nM measured after 12 hrs by western blot analysis. The following applies: dose 3-100 nM.
The target is the same in experiment [4]. The experiment can be described thus: PROTAC activity at VHL/BRD4 in human MV4-11 cells assessed as induction of BRD4 degradation measured after 12 hrs by western blot analysis. (In western blotting, separated proteins are transferred to a membrane and probed.)
Experiment [5] concerns the target T2, von Hippel-Lindau disease tumor suppressor/Androgen receptor. The experiment can be described thus: PROTAC activity at VHL/AR in human LNCaP cells assessed as induction of AR degradation at 0.01 to 1 uM measured after 16 hrs by western blot analysis. The following applies: dose 0.1-10 µM, in the assay text read “0.1 to 10 uM” for “0.01 to 1 uM”. It counts as cell-based. The gist of the method:
as §1
Target sequence in this assay (P10275 whole entry, looked up): as the sequence (P10275 whole entry, looked up) above
Target sequence in this assay (P40337 whole entry, looked up): as the sequence (P40337 whole entry, looked up) above

Experiment [6] has the same target. The experiment can be described thus: PROTAC activity at VHL/AR in human LNCaP cells assessed as induction of AR degradation at 10 uM measured after 16 hrs by western blot analysis relative to control. It counts as cell-based. The gist of the method:
as §1
Target sequence in this assay (P10275 whole entry, looked up): as the sequence (P10275 whole entry, looked up) above
Target sequence in this assay (P40337 whole entry, looked up): as the sequence (P40337 whole entry, looked up) above

For experiment [7] the target is unchanged. Kind of experiment: PROTAC activity at VHL/AR in human LNCaP cells assessed as reduction in AR level at 100 nM measured after 6 hrs by western blot analysis. The experiment is classed as cell-based. The method in brief: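 AR time-course blot in LNCaP cells (RPMI, 10% FBS, 37 °C, 5% CO2) with degrader at 100 nM over varied exposure times. Lysates in RIPA with protease inhibitors, equal protein by BCA, 7.5% SDS-PAGE, anti-AR overnight at 4 °C, β-actin loading reference, HRP detection.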
Target sequence in this assay (P10275 whole entry, looked up): as the sequence (P10275 whole entry, looked up) above
Target sequence in this assay (P40337 whole entry, looked up): as the sequence (P40337 whole entry, looked up) above

Experiment [8] shares this target. Kind of experiment: PROTAC activity at VHL/AR in human LNCaP cells assessed as induction of AR degradation measured after 16 hrs by western blot analysis. The experiment is classed as cell-based. The gist of the method:
as §1
Target sequence in this assay (P10275 whole entry): as the sequence (P10275 whole entry, looked up) above
Target sequence in this assay (P40337 whole entry): as the sequence (P40337 whole entry, looked up) above

The target is the same in experiment [9]. Kind of experiment: PROTAC activity at VHL/AR in human LNCaP cells assessed as induction of AR degradation at 1 uM measured after 16 hrs by western blot analysis relative to control. The experiment is classed as cell-based. The method in brief: as §1
Target sequence in this assay (P10275 whole entry, looked up): as the sequence (P10275 whole entry, looked up) above
Target sequence in this assay (P40337 whole entry, looked up): as the sequence (P40337 whole entry, looked up) above

Structures are written as SMILES. Active and inactive are the calls of the source. The calls are words filed in the database; no cut-off is given here.

T1 sequence (P40337 whole entry, looked up, other chains not shown): as the sequence (P40337 whole entry, looked up) above

In the case of `Cc1ncsc1-c1ccc(CNC(=O)[C@@H]2C[C@@H](O)CN2C(=O)[C@@H](NC(=O)CCCCN2Cc3ccc(NC(=O)C[C@@H]4N=C(c5ccc(Cl)cc5)c5c(sc(C)c5C)-n5c(C)nnc54)cc3C2=O)C(C)(C)C)cc1`, in [1], the result was Active. As for `Cc1ncsc1-c1ccc(CNC(=O)[C@@H]2C[C@@H](O)CN2C(=O)[C@@H](NC(=O)CCCCCN2Cc3cc(C(=O)N[C@H]4C(C)(C)[C@H](Oc5ccc(C#N)c(Cl)c5)C4(C)C)ccc3C2=O)C(C)(C)C)cc1`, the result in experiment [2] was Active.

`Cc1ncsc1-c1ccc(CNC(=O)[C@@H]2C[C@@H](O)CN2C(=O)[C@@H](NC(=O)CCCCN2Cc3cc(C(=O)N[C@H]4C(C)(C)[C@H](Oc5ccc(C#N)c(Cl)c5)C4(C)C)ccc3C2=O)C(C)(C)C)cc1`: in experiment [2], the result was Active.

What is called DC50 is the midpoint of the concentration-degradation curve. On to `Cc1ncsc1-c1ccc(CNC(=O)[C@@H]2C[C@@H](O)CN2C(=O)[C@@H](NC(=O)CCCCN2Cc3cc(NC(=O)C[C@@H]4N=C(c5ccc(Cl)cc5)c5c(sc(C)c5C)-n5c(C)nnc54)ccc3C2=O)C(C)(C)C)cc1`, for which the result in [3] was Active. Besides, in [4], the 50% degradation concentration (DC50) was determined as 8.9 nM. Take `Cc1ncsc1-c1ccc(CNC(=O)[C@@H]2C[C@@H](O)CN2C(=O)[C@@H](NC(=O)CCCCCCCN2Cc3cc(C(=O)N[C@H]4C(C)(C)[C@H](Oc5ccc(C#N)c(Cl)c5)C4(C)C)ccc3C2=O)C(C)(C)C)cc1`: the result in experiment [5] was Active.

`Cc1ncsc1-c1ccc(CNC(=O)[C@@H]2C[C@@H](O)CN2C(=O)[C@@H](NC(=O)CCCCCCCN2Cc3ccc(C(=O)N[C@H]4C(C)(C)[C@H](Oc5ccc(C#N)c(Cl)c5)C4(C)C)cc3C2=O)C(C)(C)C)cc1`: the Activity in experiment [6] was found to be 40%; in experiment [9], 73%. Besides, the outcome in experiment [5], in experiment [7] and in experiment [2] was Active. Also, the DC50 in experiment [8] amounted to 41.9 nM. Take `Cc1ncsc1-c1ccc(CNC(=O)[C@@H]2C[C@@H](O)CN2C(=O)[C@@H](NC(=O)CCCCCCN2Cc3cc(C(=O)N[C@H]4C(C)(C)[C@H](Oc5ccc(C#N)c(Cl)c5)C4(C)C)ccc3C2=O)C(C)(C)C)cc1`: in experiment [2], the result was Active. For `Cc1ncsc1-c1ccc(CNC(=O)[C@@H]2C[C@@H](O)CN2C(=O)[C@@H](NC(=O)COCCN2Cc3cc(C(=O)N[C@H]4C(C)(C)[C@H](Oc5ccc(C#N)c(Cl)c5)C4(C)C)ccc3C2=O)C(C)(C)C)cc1`, the result in experiment [2] was Active. The same measure, in the same setting: with `Cc1ncsc1-c1ccc(CNC(=O)[C@@H]2C[C@@H](O)CN2C(=O)[C@@H](NC(=O)COCCOCCN2Cc3cc(C(=O)N[C@H]4C(C)(C)[C@H](Oc5ccc(C#N)c(Cl)c5)C4(C)C)ccc3C2=O)C(C)(C)C)cc1` the entry was “Active”; with `Cc1ncsc1-c1ccc(CNC(=O)[C@@H]2C[C@@H](O)CN2C(=O)[C@@H](NC(=O)COCCOCCOCCN2Cc3cc(C(=O)N[C@H]4C(C)(C)[C@H](Oc5ccc(C#N)c(Cl)c5)C4(C)C)ccc3C2=O)C(C)(C)C)cc1`, “Active”; with `Cc1ncsc1-c1ccc(CNC(=O)[C@@H]2C[C@@H](O)CN2C(=O)[C@@H](NC(=O)CCCCCCCCCCN2Cc3cc(C(=O)N[C@H]4C(C)(C)[C@H](Oc5ccc(C#N)c(Cl)c5)C4(C)C)ccc3C2=O)C(C)(C)C)cc1`, “Active”. The same measure, in the same setting: the same measure for `CC1(C)[C@H](NC(=O)c2ccc3c(c2)CN(C2CCC(=O)NC2=O)C3=O)C(C)(C)[C@H]1Oc1ccc(C#N)c(Cl)c1` (some centres not stated): “Active”. Regarding `Cc1ncsc1-c1ccc(CNC(=O)[C@@H]2C[C@@H](O)CN2C(=O)[C@@H](NC(=O)CCCCCCCNC(=O)c2ccc(C(=O)N[C@H]3C(C)(C)[C@H](Oc4ccc(C#N)c(Cl)c4)C3(C)C)cc2)C(C)(C)C)cc1`, the outcome in experiment [5] was Active. Consider `Cc1ncsc1-c1ccc(CNC(=O)[C@@H]2C[C@@H](O)CN2C(=O)[C@@H](NC(=O)CCN2Cc3cc(C(=O)N[C@H]4C(C)(C)[C@H](Oc5ccc(C#N)c(Cl)c5)C4(C)C)ccc3C2=O)C(C)(C)C)cc1`, for which, in [2], the result was Active.

In the case of `Cc1ncsc1-c1ccc(CNC(=O)[C@@H]2C[C@@H](O)CN2C(=O)[C@@H](NC(=O)CCCCCCCCN2Cc3cc(C(=O)N[C@H]4C(C)(C)[C@H](Oc5ccc(C#N)c(Cl)c5)C4(C)C)ccc3C2=O)C(C)(C)C)cc1`, the outcome in experiment [2] was Active. On to `Cc1ncsc1-c1ccc(CNC(=O)[C@@H]2C[C@@H](O)CN2C(=O)[C@@H](NC(=O)COCCOCCOCCOCCN2Cc3cc(C(=O)N[C@H]4C(C)(C)[C@H](Oc5ccc(C#N)c(Cl)c5)C4(C)C)ccc3C2=O)C(C)(C)C)cc1`, for which, in experiment [2], the outcome was Active.

The values above are taken from ChEMBL document CHEMBL5154850, “A platform for the rapid synthesis of proteolysis targeting chimeras (Rapid-TAC) under miniaturized conditions” (Eur J Med Chem, 2022).
